The target of assay [1] is Glutamate receptor ionotropic, AMPA (Rattus norvegicus, UniProt P19491+P19492+P19493+P19490). The assay is described as follows: Compound was tested for AMPA receptor antagonistic activity by measuring its ability to inhibit depolarizations induced by 40 uM AMPA in rat cortical slice preparation; agonist. Type of assay: functional.
Assay [2] concerns the target T1, Glutamate receptor ionotropic, AMPA (Rattus norvegicus, UniProt P19490+P19491+P19492+P19493). The assay is described as follows: Binding affinity against Ionotropic glutamate receptor AMPA using [3H]AMPA 19755 radioligand. The assay is classed as protein-complex assay.
Assay [3] deals with Glutamate receptor ionotropic, kainate. The assay is described as follows: Binding affinity against Ionotropic glutamate receptor kainate using [3H]-Kainic acid 19755 radioligand. Type of assay: protein-complex assay. The gist of the method: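 Displacement of radioligand binding in rat cortical tissue: [3H]AMPA for AMPA sites, [3H]kainic acid for kainate sites. Assays run in triplicate unless otherwise indicated; some IC50 values come from a single assay.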

Assay [4] deals with Glutamate NMDA receptor. The assay is described as follows: Affinity of [3H]-CGS- 19755 radioligand to rat N-methyl-D-aspartate (NMDA) receptor. Type of assay: protein-complex assay.
In assay [5] the test system is Mus musculus. The assay is described as follows: Effective dose to block ATPA-induced muscle rigidity in mice at a dose of 30mg/kg, administered intravenously. Type of assay: functional. To be noted: iv. A digest of the protocol: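 Mice given test agent ip 30 min before iv challenge with ATPA (30 mg/kg), a systemic AMPA agonist that produces characteristic muscle rigidity.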

Assay [6] relates to Mus musculus. The assay is described as follows: Effective dose to block lethality induced by 200 mg/kg ip dose of NMDA. The assay is classed as functional. The settings on record: route intraperitoneal. The gist of the method:
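Mice dosed ip 30 min before a 200 mg/kg ip NMDA challenge; protection from lethality recorded and ED50 (mg/kg, ip) derived.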

Assay [7] has as its system Mus musculus. The assay is described as follows: Effective dose to block maximal electroshock-induced convulsions in mice, administered intraperitoneally. Type of assay: functional. The settings on record: ip.
In assay [8] the test system is Mus musculus. The assay is described as follows: Minimum effective dose to block the lethality induced by 200 mg/kg ip dose of NMDA. To be noted: route intraperitoneal. Type of assay: functional. A digest of the protocol: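 Mice dosed ip 30 min before a 200 mg/kg ip NMDA challenge. Minimum effective dose is the lowest dose giving greater than 50% protection from lethality among all mice tested.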

Assay [9] relates to Mus musculus. The assay is described as follows: Effective dose to produce neurological impairments in mice using the horizontal screen assay, administered intraperitoneally. Type of assay: functional. To be noted: ip. The gist of the method:
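Mice dosed intraperitoneally 30 min before testing were placed on a horizontal screen, which was then turned upside down. Unimpaired mice climb back to the top within 2 min; failure indicates neurological impairment. This was done before MES testing.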

Assay [10] has as its system Mus musculus. The assay is described as follows: Effective dose to block ATPA-induced muscle rigidity in mice at a dose of 30 mg/kg administered intraperitoneally. The settings on record: ip.
The target in assay [11] is Glutamate NMDA receptor (Rattus norvegicus) (UniProt P35439+Q00959+Q00960+Q00961+Q62645+Q8VHN2+Q9R1M7). The assay is described as follows: Compound was tested for NMDA receptor antagonistic activity by measuring its ability to inhibit depolarizations induced by 40 uM NMDA in rat cortical slice preparation at 100 uM. The assay is classed as functional.
Assay [12] addresses T1, Glutamate receptor ionotropic, AMPA. The assay is described as follows: Compound was tested for AMPA receptor antagonistic activity by measuring its ability to inhibit depolarizations induced by 10 uM quisqualic acid in rat cortical slice preparation. Type of assay: functional.
Assay [13] has as its target Glutamate receptor ionotropic, kainate. The assay is described as follows: Antagonism at Ionotropic glutamate receptor kainate by inhibition of depolarizations induced by 10 uM kainic acid in rat cortical slice preparation. Type of assay: functional.
Assay [14] concerns the target Glutamate NMDA receptor. The assay is described as follows: Antagonism at NMDA receptor by inhibition of depolarizations induced by 40 uM NMDA in rat cortical slice preparation. Type of assay: functional.

Glutamate receptor ionotropic, AMPA (Rattus norvegicus, UniProt P19491+P19492+P19493+P19490), sequence (P19491 whole entry): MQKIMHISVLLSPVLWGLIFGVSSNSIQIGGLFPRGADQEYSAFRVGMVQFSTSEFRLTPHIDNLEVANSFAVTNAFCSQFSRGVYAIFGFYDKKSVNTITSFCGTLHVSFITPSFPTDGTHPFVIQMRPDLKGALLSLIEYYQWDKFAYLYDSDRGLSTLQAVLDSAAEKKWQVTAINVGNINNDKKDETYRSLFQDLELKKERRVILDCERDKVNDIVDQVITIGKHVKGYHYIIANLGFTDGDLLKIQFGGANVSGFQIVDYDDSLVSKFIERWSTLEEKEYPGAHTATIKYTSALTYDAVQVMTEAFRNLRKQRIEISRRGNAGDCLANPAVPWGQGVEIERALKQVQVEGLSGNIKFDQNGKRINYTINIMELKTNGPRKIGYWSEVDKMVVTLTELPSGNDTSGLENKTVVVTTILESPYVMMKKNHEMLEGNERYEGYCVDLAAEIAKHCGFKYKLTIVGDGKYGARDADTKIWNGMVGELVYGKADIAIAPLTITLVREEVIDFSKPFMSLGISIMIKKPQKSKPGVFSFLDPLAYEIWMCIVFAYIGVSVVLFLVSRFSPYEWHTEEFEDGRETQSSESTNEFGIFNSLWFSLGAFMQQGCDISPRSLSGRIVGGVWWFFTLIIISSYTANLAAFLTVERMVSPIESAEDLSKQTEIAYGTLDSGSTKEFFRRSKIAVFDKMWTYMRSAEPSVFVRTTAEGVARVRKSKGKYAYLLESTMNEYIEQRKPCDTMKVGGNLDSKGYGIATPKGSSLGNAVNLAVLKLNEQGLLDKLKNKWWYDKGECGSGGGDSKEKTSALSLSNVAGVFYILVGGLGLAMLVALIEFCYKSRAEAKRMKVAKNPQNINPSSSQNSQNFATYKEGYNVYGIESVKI
Glutamate receptor ionotropic, AMPA (Rattus norvegicus, UniProt P19491+P19492+P19493+P19490), sequence (P19492 whole entry): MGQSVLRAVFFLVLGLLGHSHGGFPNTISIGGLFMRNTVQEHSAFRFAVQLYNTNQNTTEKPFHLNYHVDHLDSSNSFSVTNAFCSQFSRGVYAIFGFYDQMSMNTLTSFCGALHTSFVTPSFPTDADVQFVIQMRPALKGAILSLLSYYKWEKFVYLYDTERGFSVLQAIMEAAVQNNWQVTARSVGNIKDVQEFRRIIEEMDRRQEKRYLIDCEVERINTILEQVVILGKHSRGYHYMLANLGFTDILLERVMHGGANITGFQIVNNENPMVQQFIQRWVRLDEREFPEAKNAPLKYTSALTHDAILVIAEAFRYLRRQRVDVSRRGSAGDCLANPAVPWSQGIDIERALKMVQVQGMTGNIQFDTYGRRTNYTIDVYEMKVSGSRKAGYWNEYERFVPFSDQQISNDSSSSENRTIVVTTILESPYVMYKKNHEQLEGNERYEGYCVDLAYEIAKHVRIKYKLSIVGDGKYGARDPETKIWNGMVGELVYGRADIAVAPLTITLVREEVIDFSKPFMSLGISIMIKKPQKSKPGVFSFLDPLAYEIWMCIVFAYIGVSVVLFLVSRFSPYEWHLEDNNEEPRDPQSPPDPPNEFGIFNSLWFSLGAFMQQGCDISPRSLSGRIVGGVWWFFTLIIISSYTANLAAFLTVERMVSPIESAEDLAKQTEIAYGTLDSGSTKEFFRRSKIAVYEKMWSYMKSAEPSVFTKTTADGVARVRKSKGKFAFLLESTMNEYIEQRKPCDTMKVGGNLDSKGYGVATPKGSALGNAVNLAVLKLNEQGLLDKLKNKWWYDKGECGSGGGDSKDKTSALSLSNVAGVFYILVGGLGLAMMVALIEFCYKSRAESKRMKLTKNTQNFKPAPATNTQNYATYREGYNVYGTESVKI
Glutamate receptor ionotropic, AMPA (Rattus norvegicus, UniProt P19491+P19492+P19493+P19490), sequence (P19493 whole entry): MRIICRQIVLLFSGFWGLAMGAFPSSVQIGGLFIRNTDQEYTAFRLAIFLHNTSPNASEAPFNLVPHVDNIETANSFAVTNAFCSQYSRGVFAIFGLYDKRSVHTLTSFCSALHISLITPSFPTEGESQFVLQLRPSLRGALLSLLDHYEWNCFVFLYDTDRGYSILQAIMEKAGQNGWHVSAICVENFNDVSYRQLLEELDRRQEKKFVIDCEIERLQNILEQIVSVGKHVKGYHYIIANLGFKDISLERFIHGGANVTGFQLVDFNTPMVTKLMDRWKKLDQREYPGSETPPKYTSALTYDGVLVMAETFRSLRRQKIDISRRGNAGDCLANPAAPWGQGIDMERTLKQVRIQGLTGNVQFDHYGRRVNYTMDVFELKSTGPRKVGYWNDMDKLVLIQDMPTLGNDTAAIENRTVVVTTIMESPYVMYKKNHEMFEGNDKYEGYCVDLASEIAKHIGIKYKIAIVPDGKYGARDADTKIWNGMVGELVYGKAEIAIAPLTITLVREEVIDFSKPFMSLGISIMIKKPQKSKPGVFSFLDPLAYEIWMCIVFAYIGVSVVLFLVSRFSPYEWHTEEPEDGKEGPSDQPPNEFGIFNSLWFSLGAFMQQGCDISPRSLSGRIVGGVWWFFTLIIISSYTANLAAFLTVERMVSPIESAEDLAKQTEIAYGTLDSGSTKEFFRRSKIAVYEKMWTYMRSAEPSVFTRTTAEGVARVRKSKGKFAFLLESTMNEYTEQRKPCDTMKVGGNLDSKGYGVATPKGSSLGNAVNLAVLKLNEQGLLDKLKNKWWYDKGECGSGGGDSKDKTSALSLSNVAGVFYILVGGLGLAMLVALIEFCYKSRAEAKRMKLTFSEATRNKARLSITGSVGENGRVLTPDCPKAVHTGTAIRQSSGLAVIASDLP
Glutamate receptor ionotropic, AMPA (Rattus norvegicus, UniProt P19491+P19492+P19493+P19490), sequence (P19490 whole entry): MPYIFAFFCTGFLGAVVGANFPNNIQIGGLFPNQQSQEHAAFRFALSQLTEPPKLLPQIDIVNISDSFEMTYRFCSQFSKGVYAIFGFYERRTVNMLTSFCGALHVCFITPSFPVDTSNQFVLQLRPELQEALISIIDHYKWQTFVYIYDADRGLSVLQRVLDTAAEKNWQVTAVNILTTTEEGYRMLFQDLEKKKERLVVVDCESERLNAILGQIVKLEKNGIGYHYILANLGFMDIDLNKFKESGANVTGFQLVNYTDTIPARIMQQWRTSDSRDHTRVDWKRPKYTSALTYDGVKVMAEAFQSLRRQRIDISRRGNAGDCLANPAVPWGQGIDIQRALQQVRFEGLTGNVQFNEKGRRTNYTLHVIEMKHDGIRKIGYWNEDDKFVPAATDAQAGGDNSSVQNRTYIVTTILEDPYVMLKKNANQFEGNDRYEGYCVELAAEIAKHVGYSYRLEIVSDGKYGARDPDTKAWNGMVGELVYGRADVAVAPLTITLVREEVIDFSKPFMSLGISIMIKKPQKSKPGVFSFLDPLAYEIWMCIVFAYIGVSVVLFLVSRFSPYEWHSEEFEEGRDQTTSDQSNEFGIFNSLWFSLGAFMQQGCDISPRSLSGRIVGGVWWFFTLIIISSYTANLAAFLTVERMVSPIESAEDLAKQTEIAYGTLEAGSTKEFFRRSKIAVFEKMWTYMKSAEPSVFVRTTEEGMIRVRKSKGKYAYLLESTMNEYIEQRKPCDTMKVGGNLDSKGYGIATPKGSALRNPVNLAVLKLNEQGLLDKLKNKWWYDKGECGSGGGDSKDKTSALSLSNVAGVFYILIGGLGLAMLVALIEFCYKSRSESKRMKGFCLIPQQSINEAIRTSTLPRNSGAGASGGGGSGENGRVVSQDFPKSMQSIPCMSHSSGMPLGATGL

In the case of `O=C(O)[C@@H]1C[C@H]2C[C@@H](Cn3nnnc3S)CC[C@H]2CN1` (racemic), the concentration for half-maximal inhibition (IC50) entry in assay [1] is “Agonist”; in assay [2], 12.9 µM; in assay [3] it was 16.7 µM; at Glutamate NMDA receptor [4], above 10 µM.
As to `O=C(O)[C@@H]1C[C@H]2C[C@@H](c3nnn[nH]3)CC[C@H]2CN1`, the ED50 in the assay on Mus musculus [5] worked out at 44.5 mg/kg; in the assay on Mus musculus [6], 19.4 mg/kg; in the assay on Mus musculus [7], 24.1 mg/kg.
On to `O=C(O)[C@@H]1C[C@H]2C[C@@H](OCc3nn[nH]n3)CC[C@H]2CN1`, for which the ED50 with Mus musculus [8] was determined as 80 mg/kg; in the assay with Mus musculus [7] it was 24.7 mg/kg; in the assay with Mus musculus [9], 21 mg/kg; in the assay on Mus musculus [10], 30.6 mg/kg.
With `O=C(O)[C@@H]1C[C@H]2C[C@@H](CCc3nn[nH]n3)CC[C@H]2CN1`, the inhibition in assay [11] came to 60%.
With `O=C(O)CC[C@H]1CC[C@H]2CN[C@H](C(=O)O)C[C@H]2C1`, the IC50 in assay [12] was 42 µM; in [2], 27.8 µM; in [13], above 100 µM; in assay [3], above 100 µM; against Glutamate NMDA receptor [14], 57 µM; at Glutamate NMDA receptor [4], 43.9 µM. Further, the ED50 in the assay on Mus musculus [7], in the assay with Mus musculus [9] and in the assay on Mus musculus [10] was above 100 mg/kg in each case.
